Reference: ChEMBL document CHEMBL1649158, “Emergence of plasmid-mediated quinolone resistance among non-Typhi Salmonella enterica isolates from humans in the United States” (2009)
In brackets after ≈: the same amount, converted by molar mass.

Columns and labels:
[1] = Antimicrobial activity against multidrug-resistant Salmonella enterica serotype Corvallis isolate AM20376 expressing qnrS1 gene by broth microdilution method
[2] = Antimicrobial activity against trimethoprim-sulfamethoxazole-resistant Salmonella enterica serotype Montevideo isolate AM19383 expressing qnrS1 gene by broth microdilution method
[3] = system: Salmonella enterica; test: Antimicrobial activity against Salmonella enterica serotype telelkebir isolate AM21420 expressing qnrB5 gene by broth microdilution method; type: functional
Procedure, shortened: (§1)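 MICs for 14 to 17 antimicrobial agents were measured by commercial broth microdilution panels. Isolates were screened for aac(6′)-Ib by SYBR green real-time PCR: 0.4 μM each primer, 35 cycles (95°C 20 s, 55°C 30 s, 72°C 30 s), then a 70–90°C melt curve.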

[4] = system: Salmonella typhimurium; test: Antimicrobial activity against multidrug-resistant Salmonella enterica serotype Typhimurium var. O:5 isolate AM25008 expressing aac(6')-Ib-cr gene by broth microdilution method
[5] = Antimicrobial activity against multidrug-resistant Salmonella enterica serotype Corvallis isolate AM25736 expressing qnrS1 gene by broth microdilution method
[6] = Antimicrobial activity against Salmonella enterica serotype Corvallis isolate AM25927 expressing qnrS1 gene by broth microdilution method
[7] = system: Salmonella enteritidis; test: Antimicrobial activity against ampicillin- and streptomycin-resistant Salmonella enterica serotype Enteritidis isolate AM25798 expressing qnrS1 gene by broth microdilution method
[8] = Antimicrobial activity against tetracycline-resistant Salmonella enterica serotype Saintpaul isolate AM30594 expressing qnrS1 gene by broth microdilution method
[9] = Antimicrobial activity against tetracycline- and trimethoprim-sulfamethoxazole-resistant Salmonella enterica serotype Saintpaul isolate AM26790 expressing qnrS1 gene by broth microdilution method
[10] = system: Salmonella typhimurium; test: Antimicrobial activity against multidrug-resistant Salmonella enterica serotype Typhimurium isolate AM27315 expressing qnrS1 gene by broth microdilution method
[11] = system: Salmonella typhimurium; test: Antimicrobial activity against multidrug-resistant Salmonella enterica serotype Typhimurium isolate AM27549 expressing qnrS1 gene by broth microdilution method
[12] = system: Salmonella typhimurium; test: Antimicrobial activity against Salmonella enterica serotype Typhimurium isolate AM29365 expressing qnrS1 gene by broth microdilution method
[13] = system: Salmonella typhimurium; test: Antimicrobial activity against Salmonella enterica serotype Typhimurium isolate AM29869 expressing qnrS1 gene by broth microdilution method
[14] = system: Salmonella enterica; test: Antimicrobial activity against nalidixic acid-resistant Salmonella enterica serotype Kiambu isolate AM27031 expressing qnrB5 gene by broth microdilution method; type: functional; procedure, shortened: as §1
[15] = system: Salmonella enterica; test: Antimicrobial activity against Salmonella enterica serotype Aqua isolate AM26209 expressing qnrB5 gene by broth microdilution method; type: functional
Procedure, shortened: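 Broth microdilution panel of 14 to 17 antimicrobial agents against human clinical non-Typhi Salmonella isolates, read as MIC. The study enrolled isolates with decreased ciprofloxacin susceptibility (≥0.25 mg/liter). qnr genes were detected by previously described methods. 2006 data are preliminary.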

[16] = system: Salmonella typhimurium; test: Antimicrobial activity against multidrug-resistant Salmonella enterica serotype Typhimurium isolate AM27125 expressing qnrB5 gene by broth microdilution method
[17] = system: Salmonella enterica; test: Antimicrobial activity against multidrug-resistant Salmonella enterica serotype Cubana isolate AM28764 expressing qnrB2 gene by broth microdilution method; type: functional; procedure, shortened: as §1
[18] = Antimicrobial activity against multidrug-resistant Salmonella enterica serotype Montevideo isolate AM28704 expressing qnrA1 gene by broth microdilution method

O=C(O)c1cn(C2CC2)c2cc(N3CCNCC3)c(F)cc2c1=O [CIPROFLOXACIN]
MIC [1]: 0.5 µg/mL (≈ 1.51 µM)
MIC [2]: 0.5 µg/mL (≈ 1.51 µM)
MIC [3]: 0.5 µg/mL (≈ 1.51 µM)
MIC [4]: 1 µg/mL (≈ 3.02 µM)
MIC [5]: 0.25 µg/mL (≈ 0.754 µM)
MIC [6]: 0.25 µg/mL (≈ 0.754 µM)
MIC [7]: 0.5 µg/mL (≈ 1.51 µM)
MIC [8]: 0.5 µg/mL (≈ 1.51 µM)
MIC [9]: 0.5 µg/mL (≈ 1.51 µM)
MIC [10]: 0.5 µg/mL (≈ 1.51 µM)
MIC [11]: 0.5 µg/mL (≈ 1.51 µM)
MIC [12]: 0.5 µg/mL (≈ 1.51 µM)
MIC [13]: 0.5 µg/mL (≈ 1.51 µM)
MIC [14]: 0.5 µg/mL (≈ 1.51 µM)
MIC [15]: 0.25 µg/mL (≈ 0.754 µM)
MIC [16]: 0.5 µg/mL (≈ 1.51 µM)
MIC [17]: 0.5 µg/mL (≈ 1.51 µM)
MIC [18]: 0.25 µg/mL (≈ 0.754 µM)
